Experimental data published in PubChem BioAssay.
The source made the active and inactive calls.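 Rule for the calls, unless noted: active = viability loss from added drug above about 55%, and viability with drug at most 40%, in both replicates (limit read from the data, passing the limit was not always enough); inconclusive = both conditions met in only one replicate; inactive = neither replicate meets both conditions.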

Key:
[1] = Her2 expression decrease, cell viability multiplex – SKBR3 breast tumor cells, AlphaScreen, ATP viability, primary screen (AID 461;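 active = Her2 level under about 52% in both replicate screens, with viability over 70% of control, limit read from the data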;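 for Her2 level: lower value means less Her2 protein in the cells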;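 for viability: percent of carrier control wells set as 100% viability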); conditions: SKBR3 Her2 protein level, 18-24 h, measured here: SKBR3 viability, ATP luminescence, at 10 µM
[2] = molecular target: Receptor tyrosine-protein kinase erbB-2 (Homo sapiens) (UniProt P04626); test: as above; conditions: 18-24 h, at 10 µM, stronger effect = lower value
[3] = reduced viability of SK-BR-3 breast cancer cells – cell-based, 24 h, human, pilot screen (AID 572;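 active = viability at or below 10% of carrier control in both of two separate runs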;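 note: compound exposure lasted between 18 and 24 h rather than exactly 24 h; 100% = carrier-treated control wells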); conditions: SK-BR-3 viability, CellTiter-Glo luminescence, at 10 µM, stronger effect = lower value
[4] = HUVEC growth inhibition – cell-based, human, primary screen (AID 575;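 active = viability at or below 30% in both replicate assays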;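 note: 100% = median of untreated cell wells with 0.1% DMSO on each plate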); conditions: HUVEC proliferation, CellTiter-Glo luminescence, 72 h; at 10 µM; stronger effect = lower value
In short: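 Timing: 72 h treatment at 37 °C; material: HUVEC primary cells; technique: CellTiter-Glo luminescence measuring cellular ATP; controls: vehicle and MePR control wells; measure: percent of median DMSO-control luminescence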

[5] = H69AR cell proliferation blockers – human, duplicate replicates, primary screen (AID 580;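 active = viability at or under a set limit in both replicates, limit being median viability minus 3 SD, cut at about 48% in these data, passing the limit was not always enough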;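 note: 100% = mean luminescence of untreated wells and 0% = no signal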); conditions: H69AR lung tumor cells viability, ATP luminescence, 72 h; at 10 µM; stronger effect = lower value
[6] = MRP1 drug-resistance reversers in H69AR cells – cell-based, doxorubicin co-treatment, pilot screen (AID 601); conditions: CellTiter-Glo, 72 h, at 10 µM; for differential viability (reversal): stronger effect = higher value
[7] = yeast transport mutant growth inhibition pilot in 384-well plates, post-Golgi transport modulator project (AID 636; in the data active = inhibition above about 31%); conditions: absorbance 615 nm, about 18 h, stronger effect = higher value
[8] = growth suppression of yeast trafficking mutant, preliminary HTS, modulators of trafficking downstream of Golgi apparatus project, 1536-format plate, OD 615 nm (AID 637; in the data active = inhibition above about 30%); conditions: yeast transport mutant growth, absorbance 615 nm, 18 h; stronger effect = higher value
[9] = H69AR cells + 2 uM doxorubicin, measured here: viability with 2 uM doxorubicin, stronger effect = lower value
[10] = H69AR cells, compound alone cytotoxicity

Sequence of Receptor tyrosine-protein kinase erbB-2 (Homo sapiens) (P04626 whole entry, looked up): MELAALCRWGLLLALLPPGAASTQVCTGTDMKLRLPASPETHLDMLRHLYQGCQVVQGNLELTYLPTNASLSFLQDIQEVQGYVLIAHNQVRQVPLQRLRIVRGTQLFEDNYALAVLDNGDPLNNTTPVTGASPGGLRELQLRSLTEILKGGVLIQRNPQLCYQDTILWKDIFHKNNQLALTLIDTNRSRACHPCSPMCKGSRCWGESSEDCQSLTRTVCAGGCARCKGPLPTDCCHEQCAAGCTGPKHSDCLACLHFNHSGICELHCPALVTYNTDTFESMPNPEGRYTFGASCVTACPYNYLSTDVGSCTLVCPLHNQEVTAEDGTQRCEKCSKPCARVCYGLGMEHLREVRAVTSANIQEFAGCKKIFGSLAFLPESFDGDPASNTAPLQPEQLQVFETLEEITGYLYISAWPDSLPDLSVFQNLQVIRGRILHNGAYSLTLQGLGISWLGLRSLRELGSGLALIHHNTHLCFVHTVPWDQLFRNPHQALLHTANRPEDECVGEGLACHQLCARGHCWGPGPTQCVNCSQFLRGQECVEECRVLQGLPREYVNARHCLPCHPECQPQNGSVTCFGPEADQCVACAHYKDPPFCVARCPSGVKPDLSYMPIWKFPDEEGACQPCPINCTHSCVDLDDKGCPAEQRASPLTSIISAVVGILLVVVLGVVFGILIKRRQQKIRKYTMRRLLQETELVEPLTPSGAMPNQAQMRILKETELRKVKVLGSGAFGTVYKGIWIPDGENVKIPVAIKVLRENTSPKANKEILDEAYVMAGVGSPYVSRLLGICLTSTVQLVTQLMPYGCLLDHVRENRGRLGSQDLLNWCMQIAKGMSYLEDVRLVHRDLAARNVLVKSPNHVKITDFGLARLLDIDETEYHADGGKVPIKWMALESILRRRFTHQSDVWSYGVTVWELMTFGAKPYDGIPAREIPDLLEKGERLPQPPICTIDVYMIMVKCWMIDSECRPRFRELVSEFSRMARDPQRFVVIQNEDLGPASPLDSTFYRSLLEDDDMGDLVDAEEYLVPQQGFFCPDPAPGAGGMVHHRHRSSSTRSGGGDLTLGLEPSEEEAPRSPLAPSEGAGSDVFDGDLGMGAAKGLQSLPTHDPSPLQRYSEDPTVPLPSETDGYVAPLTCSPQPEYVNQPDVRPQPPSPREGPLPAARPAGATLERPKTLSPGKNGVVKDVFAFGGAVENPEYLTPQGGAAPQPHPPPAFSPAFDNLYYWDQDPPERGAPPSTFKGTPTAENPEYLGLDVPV

Row | SMILES | viability [1] | Her2 level [2] | viability [3] | viability [4] | viability [5] | differential viability (reversal) ([6]; H69AR cells + 2 uM doxorubicin) | viability [6, 9] | viability [6, 10] | inhibition [7] | inhibition [8]
1 | O=C(O)C1CC=CCC1C(=O)Nc1ccc(S(=O)(=O)N2CCCc3ccccc32)cc1 (stereo not given) | 85.5% | 88% (inactive) | 85.5% (inactive) | 64.4% (inactive) | 98.7% (inactive) | 4.55% (inactive) | 94.1% | 98.7% | -3.73% (inactive) | 0% (inactive)
2 | S=c1[nH]nc(Cc2ccccc2)n1-c1ccccc1 | 108% | 112% (inactive) | 108% (inactive) | 113% (inactive) | 92.9% (inactive) | 6.14% (inactive) | 86.7% | 92.9% | -4.1% (inactive) | -6.33% (inactive)
3 | Cc1nc2scc(-c3cccs3)c2c(=O)n1-n1cccc1 | 92% | 107% (inactive) | 92% (inactive) | 82.3% (inactive) | 99.3% (inactive) | 14.4% (inactive) | 84.8% | 99.3% | -1.79% (inactive) | -7.83% (inactive)
4 | COC(=O)c1cc(Br)c(=O)n(CCN2CCOCC2)c1 | 102% | 87% (inactive) | 102% (inactive) | 81.5% (inactive) | 96.2% (inactive) | 13.5% (inactive) | 82.8% | 96.2% | -4.27% (inactive) | -0.49% (inactive)
5 | COc1ccc(CNc2ccc(C(=O)O)cc2)cc1 | 102% | 87% (inactive) | 102% (inactive) | 93% (inactive) | 91.7% (inactive) | 4.9% (inactive) | 86.8% | 91.7% | -3.87% (inactive) | 8.55% (inactive)
6 | O=C(NCc1ccco1)C1CCN(C(=O)c2cc3sccc3n2Cc2ccc(F)cc2)CC1 | 94.5% | 62.5% (inactive) | 94.5% (inactive) | 56.1% (inactive) | 67.1% (inactive) | -6.56% (inactive) | 73.7% | 67.1% | -5.87% (inactive) | 5.74% (inactive)
7 | Cc1ccc(C)c(N(CC(=O)NCc2ccco2)C(=O)CCC(=O)Nc2ccccn2)c1 | 93% | 92% (inactive) | 93% (inactive) | 81.8% (inactive) | 68.6% (inactive) | -5.34% (inactive) | 74% | 68.6% | -3.25% (inactive) | -1.43% (inactive)
8 | COCCn1c(C)cc(C(=O)COC(=O)c2n[nH]c3ccccc23)c1C | 97.5% | 84% (inactive) | 97.5% (inactive) | 92.5% (inactive) | 81.3% (inactive) | -2.8% (inactive) | 84.1% | 81.3% | -8.24% (inactive) | 0.98% (inactive)
9 | CCN1C(=O)N(CC)C2C1N(C(C)=O)C(=O)N2C(C)=O (stereo not given) | 107% | 102% (inactive) | 107% (inactive) | 104% (inactive) | 94.8% (inactive) | 11.9% (inactive) | 83% | 94.8% | -5.66% (inactive) | -2.18% (inactive)
10 | Cc1ccc(SCCNS(=O)(=O)c2ccc(F)cc2)cc1 | 85% | 112% (inactive) | 85% (inactive) | 78.8% (inactive) | 105% (inactive) | 13.5% (inactive) | 91.1% | 105% | -6.8% (inactive) | -2.42% (inactive)
11 | Cc1cc(C)nc(SCc2nnc(SCc3ccccc3Cl)o2)n1 | 80% | 78.5% (inactive) | 80% (inactive) | 93.8% (inactive) | 79.5% (inactive) | -1.99% (inactive) | 81.5% | 79.5% | -3.29% (inactive) | 1.82% (inactive)
12 | CCN1CCN(CCCNC(=O)c2cn(CCOC)c(=O)c3c2c2ccccc2n3C)CC1 | 121% | 122% (inactive) | 121% (inactive) | 96.4% (inactive) | 97.2% (inactive) | 6.88% (inactive) | 90.3% | 97.2% | -2.11% (inactive) | -3.82% (inactive)
13 | N#Cc1ccc(COC(=O)Cn2nnc(-c3ccccc3)n2)cc1 | 111% | 96% (inactive) | 111% (inactive) | 89.5% (inactive) | 70.7% (inactive) | 6.57% (inactive) | 64.1% | 70.7% | -3.12% (inactive) | -0.95% (inactive)
14 | Cc1cc(C(=O)NCCN2CCCCC2C)n(-c2ccccc2)n1 (stereo not given) | 87.5% | 116% (inactive) | 87.5% (inactive) | 92.3% (inactive) | 92.6% (inactive) | 3.49% (inactive) | 89.1% | 92.6% | -2.8% (inactive) | -3.77% (inactive)
15 | O=C1CCCC2=C1C1(CCCC1)N=C(Nc1nc3ccccc3s1)N2 | 99.5% | 80% (inactive) | 99.5% (inactive) | 62.8% (inactive) | 79.5% (inactive) | 11.3% (inactive) | 68.2% | 79.5% | -4.21% (inactive) | -2.33% (inactive)
16 | COCCNC(=O)C(c1ccncc1)N(C(=O)Cn1nnc2ccccc21)c1ccc(OC)cc1 (stereo not given) | 96% | 73.5% (inactive) | 96% (inactive) | 97.7% (inactive) | 104% (inactive) | 9.12% (inactive) | 95.1% | 104% | -7.03% (inactive) | 8.03% (inactive)
17 | O=C(/C=N/O)NCc1ccncc1 | 100% | 94.5% (inactive) | 100% (inactive) | 102% (inactive) | 108% (inactive) | 7.88% (inactive) | 100% | 108% | -1.43% (inactive) | -3.81% (inactive)
18 | Cc1ccc(C)c(N2CCN(C(=O)CCCn3c(=S)[nH]c4cc5c(cc4c3=O)OCO5)CC2)c1 | 73.5% | 88.5% (inactive) | 73.5% (inactive) | 62.5% (inactive) | 94% (inactive) | 4.74% (inactive) | 89.2% | 94% | -3.38% (inactive) | -0.33% (inactive)
19 | Cn1nnnc1SCC(=O)NC1CCCCC1 | 77.5% | 77% (inactive) | 77.5% (inactive) | 108% (inactive) | 96.1% (inactive) | -1.11% (inactive) | 97.2% | 96.1% | -5.95% (inactive) | -2.62% (inactive)
20 | N#Cc1c(-c2ccccc2)nc(SCc2nc(N)nc(N3CCCCC3)n2)[nH]c1=O | 90.5% | 86.5% (inactive) | 90.5% (inactive) | 81.5% (inactive) | 99.9% (inactive) | -2.35% (inactive) | 102% | 99.9% | -6% (inactive) | 5.08% (inactive)
21 | COc1ccc(NC(=O)c2cc(C)on2)cc1OC | 110% | 93% (inactive) | 110% (inactive) | 104% (inactive) | 96.7% (inactive) | 8.07% (inactive) | 88.6% | 96.7% | -5.87% (inactive) | 3.28% (inactive)
22 | O=C(NCC(c1cccnc1)N1CCOCC1)c1ccco1 (stereo not given) | 97% | 71% (inactive) | 97% (inactive) | 106% (inactive) | 98.9% (inactive) | 8.38% (inactive) | 90.6% | 98.9% | -4.87% (inactive) | 1.17% (inactive)
23 | COc1ccccc1-n1nnnc1SCc1ccccc1 | 103% | 94% (inactive) | 103% (inactive) | 90.6% (inactive) | 97.1% (inactive) | 16.7% (inactive) | 80.3% | 97.1% | -4.27% (inactive) | 1.61% (inactive)
24 | CC(C)(C)NC(=O)Nc1ccccc1C(N)=O | 110% | 108% (inactive) | 110% (inactive) | 103% (inactive) | 110% (inactive) | 7.05% (inactive) | 103% | 110% | -2.27% (inactive) | -5% (inactive)
25 | CC(C)CNS(=O)(=O)c1ccc(CCC(=O)N2CCOCC2)cc1 | 87.5% | 94% (inactive) | 87.5% (inactive) | 95% (inactive) | 91.3% (inactive) | -3.29% (inactive) | 94.6% | 91.3% | -4.73% (inactive) | -4.59% (inactive)
26 | C#CCNc1c(C)c(C)nc2ncnn12 | 104% | 97% (inactive) | 104% (inactive) | 126% (inactive) | 104% (inactive) | 18.7% (inactive) | 85.3% | 104% | -5.07% (inactive) | 11.5% (inactive)
27 | O=C(CN1C(=O)c2cccc3cccc1c23)NCC1CCCO1 (stereo not given) | 104% | 116% (inactive) | 104% (inactive) | 98.8% (inactive) | 96.5% (inactive) | 1.85% (inactive) | 94.7% | 96.5% | 1.05% (inactive) | 1.97% (inactive)
28 | CCCC(=O)N=C1SC2CS(=O)(=O)CC2N1c1ccc(CC)cc1 (stereo not given) | 97.5% | 80% (inactive) | 97.5% (inactive) | 83.2% (inactive) | 93.2% (inactive) | 7.88% (inactive) | 85.4% | 93.2% | -5.33% (inactive) | 3.61% (inactive)
29 | Cc1ccc(NC(=O)c2ccc(NS(=O)(=O)c3c(C)noc3C)cc2)cc1C | 97% | 81.5% (inactive) | 97% (inactive) | 84.1% (inactive) | 95% (inactive) | 11.6% (inactive) | 83.4% | 95% | -2.24% (inactive) | -4.55% (inactive)
